Activity calls are given as the source filed them. The rule behind the calls is not given here.
Assays:
[1] = Inhibition of baker's yeast alpha-glucosidase using p-nitrophenyl-alpha-D-glucopyranoside substrate assessed as inhibition constant for enzyme-compound binding by measuring reduction in p-nitrophenolate formation; design: species or system Saccharomyces cerevisiae
Method in brief: (§1)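 Same α-glucosidase conditions: pH 6.8 phosphate buffer, 25 °C, A400 for p-nitrophenolate, 5% DMSO. Done for inhibitors exceeding 50% inhibition at 500 µM. Rates measured at 5 substrate concentrations from 0.25 to 4.0 K_m, each at a fixed inhibitor concentration, using 2–3 inhibitor concentrations. Lineweaver–Burk double reciprocal plots gave the inhibition mode and constants K_ia (E) and K_ib (ES).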

[2] = Inhibition of baker's yeast alpha-glucosidase using p-nitrophenyl-alpha-D-glucopyranoside substrate assessed as reduction in p-nitrophenolate formation at 500 uM; conditions: Saccharomyces bayanus
Method in brief: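 α-Glucosidase in 0.1 M phosphate buffer pH 6.8 with p-nitrophenyl-α-D-glucopyranoside at K_M (250 µM; K_M 0.25 mM). Inhibitor at 500 µM final or DMSO, DMSO 5% v/v.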

WiDr = test: Antiproliferative activity against human WiDr cells after 48 hrs by sulforhodamine B assay; assay type: functional
Method in brief: (§2)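 Exponentially growing cells trypsinized into penicillin/streptomycin medium, >97% viable by trypan blue. Seeded per well: 10,000 (A549, HBL-100, HeLa, SW1573), 15,000 (T-47D), 20,000 (WiDr). Treatment began day 1, DMSO stocks 40 mM, 0.25% DMSO as control, triplicate, 48 h. Cells fixed with cold TCA 60 min at 4 °C, SRB stained, OD492 read, medium background subtracted.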

[3] = Antiproliferative activity against human HBL100 cells after 48 hrs by sulforhodamine B assay; assay type: functional; conditions: HBL-100, 48 h; method in brief: as §2
HeLa = test: Antiproliferative activity against human HeLa cells after 48 hrs by sulforhodamine B assay; assay type: functional; method in brief: as §2
[4] = Antioxidant activity assessed as H2O2 scavenging activity at 100 uM incubated for 20 mins by phenol red based assay; assay type: physicochemical
Method in brief: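 Compound at 100 µM final, or DMSO control, in 0.1 M phosphate buffer pH 7.4 with H2O2 and 0.1 M NaCl, incubated in the dark at 37 °C for 20 min. Phenol red (0.2 mg/mL) and horseradish peroxidase (0.1 mg/mL) added, 15 min at 37 °C. NaOH added, 10 min at rt, A610 read. % reduction = (A_control − A_sample)/A_control × 100.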

[5] = Inhibition of baker's yeast alpha-glucosidase using p-nitrophenyl-alpha-D-glucopyranoside substrate assessed as inhibition constant for enzyme-substrate-compound binding by measuring reduction in p-nitrophenolate formation; method in brief: as §1
[6] = Antioxidant activity assessed as DPPH free radical scavenging activity incubated for 30 mins; assay type: physicochemical
Method in brief: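 DPPH in HPLC-grade solvent mixed with compound in DMSO at 7 concentrations, or with DMSO alone as control. Kept in the dark at rt for 30 min, then A515 read against a blank. % DPPH remaining = A_sample/A_control × 100, plotted against concentration; EC50 taken from the straight line. Triplicate.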

[7] = Pro-oxidant activity assessed as hydroxyl radical generation through deoxyribose degradation by measuring change in absorbance at 0.83 mM by TBARS based spectrophotometry; assay type: ADME; conditions: 830 µM
Method in brief: (§3)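 Modified Halliwell deoxyribose assay with the compound at the stated concentration in 0.1 M phosphate buffer pH 7.4, with 2-deoxyribose, H2O2, and FeCl3 premixed with EDTA. Heated 1 h at 37 °C, then TBA in NaOH and trichloroacetic acid added and heated 15 min at 100 °C. Cooled, A532 read; DMSO as control. Repeated without deoxyribose to account for TBARS interference.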

SW1573 = test: Antiproliferative activity against human SW1573 cells after 48 hrs by sulforhodamine B assay; assay type: functional; conditions: SW1573, 48 h; method in brief: as §2
[8] = Antioxidant activity assessed as inhibition of the lipid peroxidation at 0.74 mM incubated for 24 hrs by ferric thiocyanate method; assay type: physicochemical; conditions: 740 µM
Method in brief: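 Ferric thiocyanate method at 0.74 mM. 10.0 mM DMSO stock combined with methanolic linoleic acid in 0.2 M phosphate buffer pH 7.0. AAPH added, then 24 h at 50 °C in the dark; DMSO served as control. An aliquot was diluted in H2O–DMSO with NH4SCN and FeCl2 in HCl. After 3 min at rt, A546 read. % inhibition relative to control.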

[9] = Mixed inhibition of baker's yeast alpha-glucosidase using p-nitrophenyl-alpha-D-glucopyranoside substrate assessed as reduction in p-nitrophenolate formation by Lineweaver-Burk plot; conditions: Saccharomyces bayanus; method in brief: as §1
T47D = test: Antiproliferative activity against human T47D cells after 48 hrs by sulforhodamine B assay; assay type: functional; method in brief: as §2
A549 = test: Antiproliferative activity against human A549 cells after 48 hrs by sulforhodamine B assay; assay type: functional; conditions: A549, 48 h; method in brief: as §2
[10] = Potency index, ratio of IC50 for hydroxytyrosol to IC50 for test compound for antioxidant activity assessed as DPPH free radical scavenging activity incubated for 30 mins
[11] = Pro-oxidant activity assessed as hydroxyl radical generation through deoxyribose degradation by measuring change in absorbance at 0.17 mM by TBARS based spectrophotometry; assay type: ADME; conditions: 170 µM; method in brief: as §3
[12] = Pro-oxidant activity assessed as hydroxyl radical generation through deoxyribose degradation by measuring change in absorbance at 0.42 mM by TBARS based spectrophotometry; assay type: ADME; conditions: 420 µM; method in brief: as §3
[13] = Pro-oxidant activity assessed as hydroxyl radical generation through deoxyribose degradation by measuring change in absorbance at 0.083 mM by TBARS based spectrophotometry; assay type: ADME; conditions: 83 µM; method in brief: as §3
Saccharomyces bayanus [14] = test: Non-competitive inhibition of baker's yeast alpha-glucosidase using p-nitrophenyl-alpha-D-glucopyranoside substrate assessed as reduction in p-nitrophenolate formation by Lineweaver-Burk plot; method in brief: as §1
Saccharomyces bayanus [15] = test: Potency index, ratio of Ki for acarbose to Ki for compound against baker's yeast alpha-glucosidase using p-nitrophenyl-alpha-D-glucopyranoside substrate assessed as reduction in p-nitrophenolate formation
Saccharomyces bayanus [16] = test: Un-competitive inhibition of baker's yeast alpha-glucosidase using p-nitrophenyl-alpha-D-glucopyranoside substrate assessed as reduction in p-nitrophenolate formation by Lineweaver-Burk plot; method in brief: as §1
[17] = Inhibition of baker's yeast alpha-glucosidase using p-nitrophenyl-alpha-D-glucopyranoside substrate assessed as reduction in p-nitrophenolate formation
Method in brief: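 Run in 0.1 M phosphate buffer, pH 6.8, with 5% (v/v) DMSO. […] Enzyme started the reaction at 25 °C, and p-nitrophenolate was followed at 400 nm. Percent inhibition came from rates with and without inhibitor. Where inhibition exceeded 50%, Ki and mode were derived by Lineweaver–Burk, using substrate 0.25–4.0 Km and 2–3 fixed inhibitor concentrations.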

Compound | Ki [1] | inhibition [2] | GI50 (WiDr) | GI50 [3] | GI50 (HeLa) | inhibition (INH) [4] | Ki [5] | EC50 [6] | Activity [7] | GI50 (SW1573) | inhibition (INH) [8] | inhibition [9] | GI50 (T47D) | GI50 (A549) | Ratio IC50 [10] | also measured
Oc1cc(/C=N/NC(=[Se])Nc2cccc3ccccc23)cc(O)c1O | 154 µM | 98% | 3.6 µM | 2.4 µM | 2.3 µM | 38.1% | 70.3 µM | 8.87 µM | 0.067 | 2.9 µM | 24.3% | Active | 2.7 µM | 1.7 µM | – | –
Oc1cc(O)c(/C=N/NC(=[Se])Nc2cccc3ccccc23)cc1O | 33 µM | 95% | 5.2 µM | 4 µM | 3 µM | 4.5% | 76.8 µM | 10.7 µM | – | 5 µM | 43% | Active | 3.5 µM | 1.7 µM | < 3 | –
O=Cc1cc(O)c(O)c(O)c1 | – | inactive | 39 µM | 72 µM | 16 µM | 79.1% | – | 15.3 µM | – | 38 µM | Not Active | – | 43 µM | 7.3 µM | – | –
Oc1ccc(/C=N/NC(=[Se])Nc2cccc3ccccc23)cc1O | 57.8 µM | 95% | 2.8 µM | 2.6 µM | 2.2 µM | 46.3% | 69.8 µM | 18.2 µM | 0.079 | 3.2 µM | 72% | Active | 2.5 µM | 1.1 µM | – | Activity [11]: 0.037; Activity [12]: 0.041; Activity [13]: 0.097
NNC(=[Se])Nc1cccc2ccccc12 | – | 14% | – | – | – | 56.9% | – | 6.65 µM | 0.064 | – | 21.9% | – | – | – | < 3 | –
Oc1cc(/C=N/NC(=S)Nc2ccccc2)cc(O)c1O | 297 µM | 70% | > 100 µM | 71 µM | 32 µM | 80% | 86.2 µM | 7 µM | – | 49 µM | 59.9% | Active | 61 µM | 9.3 µM | < 3 | –
Oc1ccc(/C=N/NC(=S)Nc2ccccc2)cc1O | 708 µM | 68% | 27 µM | 35 µM | 7 µM | 79.3% | 134 µM | 9.27 µM | – | 24 µM | 72% | Active | 25 µM | 1.6 µM | < 3 | –
OCCc1ccc(O)c(O)c1 [HYDROXYTYROSOL] | – | – | – | – | – | – | – | 13.8 µM | – | – | – | – | – | – | – | –
Oc1ccc(/C=N/NC(=[Se])Nc2ccccc2)cc1 | 336 µM | 62% | 16 µM | 13 µM | 3.7 µM | 72.5% | – | 27.8 µM | 0.087 | 19 µM | 31% | – | 7.2 µM | 1.4 µM | – | inhibition (Saccharomyces bayanus [14]): Active
O=Cc1cc(O)c(O)cc1O | – | inactive | > 100 µM | > 100 µM | > 100 µM | 80.3% | – | 5.97 µM | – | > 100 µM | 56.1% | – | > 100 µM | > 100 µM | – | –
Oc1cc(O)c(/C=N/NC(=S)Nc2ccccc2)cc1O | 9.6 µM | 100% | 30 µM | 29 µM | 19 µM | Not Active | – | 13.9 µM | 0.067 | 30 µM | 56.8% | – | 10 µM | 1.2 µM | – | Ratio Ki (Saccharomyces bayanus [15]): 8; inhibition (Saccharomyces bayanus [14]): Active
Oc1cc(/C=N/NC(=[Se])Nc2ccccc2)cc(O)c1O | 30.3 µM | 95% | 3.7 µM | 2 µM | 2.1 µM | 64% | 78.4 µM | 4.87 µM | – | 3.9 µM | 65.7% | Active | 2.9 µM | 1.5 µM | < 3 | –
O=Cc1ccc(O)cc1 [4-HYDROXYBENZALDEHYDE] | – | inactive | > 100 µM | > 100 µM | > 100 µM | Not Active | – | > 250 µM | – | > 100 µM | Not Active | – | > 100 µM | > 100 µM | – | –
Oc1ccc(/C=N/NC(=[Se])Nc2ccccc2)cc1O | 201 µM | 81% | 3.2 µM | 3.8 µM | 3.3 µM | 69% | – | 8.77 µM | 0.097 | 5.8 µM | 66.5% | – | 3.7 µM | 2.6 µM | < 3 | inhibition (Saccharomyces bayanus [14]): Active
Oc1ccc(/C=N/NC(=S)Nc2ccccc2)cc1 | – | 52% | 61 µM | 43 µM | 42 µM | 79.5% | 213 µM | 90.1 µM | 0.094 | 35 µM | 5.5% | – | 88 µM | 34 µM | – | inhibition (Saccharomyces bayanus [16]): Active
O=Cc1ccc(O)c(O)c1 [PROTOCATECHUALDEHYDE] | – | inactive | > 100 µM | > 100 µM | 49 µM | 78.3% | – | 6.57 µM | – | 54 µM | 35.7% | – | > 100 µM | 42 µM | – | –
O=c1[nH]cc(F)c(=O)[nH]1 [FLUOROURACIL] | – | – | 49 µM | 5.5 µM | 15 µM | – | – | – | – | 4.3 µM | – | – | 47 µM | – | – | –
C[C@H]1O[C@H](O[C@H]2[C@H](O)[C@@H](O)[C@@H](O[C@H]3[C@H](O)[C@@H](O)C(O)O[C@@H]3CO)O[C@@H]2CO)[C@H](O)[C@@H](O)[C@@H]1N[C@H]1C=C(CO)[C@@H](O)[C@H](O)[C@H]1O (some centres undefined) [ACARBOSE] | – | – | – | – | – | – | – | – | – | – | – | – | – | – | – | Ki [17]: 77.9 µM
